Measured values as given in ChEMBL document CHEMBL1138298, “Synthesis and evaluation of 7H-8,9-dihydropyrano[2,3-c]imidazo[1,2-a]pyridines as potassium-competitive acid blockers” (J Med Chem, 2007).
Activity calls are given as the source filed them. No cut-off for these calls is given here.

Tests used:
[1] = tested on: Rattus norvegicus; assay: Inhibition of pentagastrin-stimulated acid secretion in perfused Ghosh Schild rat stomach at 0.3 umol/kg, intraduodenal; assay type: functional; parameters: scale not given: the % may be the effect or the level left
In short: (§1)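 Anaesthetised rat with perfused stomach: 37 °C saline at 0.5 mL/min. Effluent titrated to pH 7 with 0.01 N NaOH in 15-min fractions. Secretion driven by continuous iv pentagastrin, 1 µg/kg (1.65 mL/h). Compound given intraduodenally in 2.5 mL/kg volume 60 min after infusion start. Body temperature held at 37.8-38 °C.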

[2] = (§2) Inhibition of H+/K+ ATPase in hog gastric mucosa; assay type: tissue-based, Sus scrofa
In short: (§3)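 Hog gastric mucosa H+/K+-ATPase (0.5-1 µg/100 µL, with nigericin 1:1) in 4 mM Pipes/8 mM Tris pH 7.4, 0.25 M sucrose, 1 mM MgCl2, stimulated by 1 mM KCl. Compound 1e-4 to 1e-9 M final from DMSO stocks. Started with 1 mM Na-ATP, 30 min room temperature. Phosphate read by malachite green at 680 nm after 15 min.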

[3] = tested on: Gastric gland; assay: Inhibition of acid secretion in rabbit intact gastric glands assessed as […] accumulation; assay type: functional, tissue-based; details: Oryctolagus cuniculus
In short: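 Isolated gastric glands in Krebs-Henseleit with 2 mg/mL rabbit serum albumin and 2 mg/mL glucose. Incubated 30 min at 37 °C, shaking, with 0.125 µM 14C-aminopyrine at pH 7.4, stimulated by 1 mM dibutyryl cAMP, inhibitor 3 nM-100 µM. Stopped by centrifugation. Accumulation taken from pellet/supernatant radioactivity ratio. IC50 from fitted inhibition equation.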

[4] = tested on: Rattus norvegicus; assay: Inhibition of pentagastrin-stimulated acid secretion in perfused Ghosh Schild rat stomach at 3 umol/kg, intraduodenal; assay type: functional; parameters: scale not given: the % may be the effect or the level left; in short: as §1
[5] = tested on: Rattus norvegicus; assay: Inhibition of pentagastrin-stimulated acid secretion in perfused Ghosh Schild rat stomach at 1 umol/kg, intraduodenal; assay type: functional; parameters: scale not given: the % may be the effect or the level left; in short: as §1
[6] = Distribution coefficient, log D of the compound; assay type: physicochemical; details: octanol/water
In short: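 Distribution between 1-octanol and aqueous KCl measured by potentiometric titration over pH 2.0-11.0 at 25 °C.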

[7] = organism: Sus scrofa; assay: as §2; assay type: tissue-based; in short: as §3
[8] = Dissociation constant, pKa of the compound; assay type: physicochemical
In short: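 Potentiometric cosolvent titration in 0.15 mol/L KCl, pH 2.0-11.0, 25 °C, methanol as cosolvent in varying portions; titrants 0.5 mol/L KOH and HCl.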

pIC50 [2] | IC50 [3] [nM] | logD [6] | Activity [7] | pKa [8] | SMILES | Activity [1] [%] | Activity [4] [%] | Activity [3] | Activity [5] [%]
6.3 | 2000 | – | – | – | CNC(=O)c1cn2c(C)c(C)nc2c2c1CC[C@@H](c1ccccc1)O2 | 62 | – | – | –
5.4 | 2510 | – | – | – | Cc1nc2c3c(c(C(=O)N(C)C)cn2c1C)CC[C@H](c1ccccc1)O3 | – | 36 | – | –
4.4 | 5010 | – | – | – | CNC(=O)c1cn2c(C)c(C)nc2c2c1CC[C@H](c1ccccc1)O2 | – | 38 | – | –
4.5 | 2510 | – | – | – | Cc1nc2c3c(c(C(=O)N4CCCC4)cn2c1C)CC[C@H](c1ccccc1)O3 | – | 27 | – | –
5.1 | 2000 | – | – | – | Cc1nc2c3c(c(C(=O)NC4CC4)cn2c1C)CC[C@H](c1ccccc1)O3 | – | 40 | – | –
5.1 | 1580 | – | – | – | Cc1nc2c3c(c(C(=O)N4CCC4)cn2c1C)CC[C@H](c1ccccc1)O3 | – | 37 | – | –
< 4 | – | – | – | – | CC(=O)c1c(C)nc2c3c(c(C(=O)N(C)C)cn12)CC[C@H](c1ccccc1)O3 | – | 31 | inactive | –
– | – | 1.69 | inactive | 4.51 | Cc1nc2c3c(c(C(=O)N(C)C)cn2c1C(=O)N(C)C)CCC(c1ccccc1)O3 (racemic) | – | – | – | 26
– | – | 1.95 | inactive | 4.38 | COCCNC(=O)c1c(C)nc2c3c(c(C(=O)N(C)C)cn12)CCC(c1ccccc1)O3 (racemic) | – | – | – | 54
5.9 | 63100 | 2.19 | – | 6.63 | Cc1nc2c3c(c(C(=O)N4CC(O)C4)cn2c1C)CCC(c1ccccc1)O3 (racemic) | – | 54 | – | –
4.2 | – | 1.9 | – | 2.5 | Cc1nc2c3c(c(C(=O)NS(C)(=O)=O)cn2c1C)CCC(c1ccccc1)O3 (racemic) | – | 38 | inactive | –
5.2 | 25100 | 0.7 | – | 2.65 | Cc1nc2c3c(c(C(=O)O)cn2c1C)CCC(c1ccccc1)O3 (racemic) | – | 15 | – | –
